# Assay results pooled from the literature.
# Each line is one published result; the experiments were not run side by side.
# Read-out: cell growth or viability
Compound,cell line,assay,setting,measurement,value
Cn1c(=O)c(NN=C2C(=O)Nc3ccccc32)nc2ccccc21,HT-29,,30 µM,inhibition,73%
Cc1c(CN(C)C(=O)/C=C/c2cnc3c(c2)CC(CCN)C(=O)N3)oc2ccccc12 (stereo not shown),IMR-90,resazurin,"30 µM, 72 h",inhibition,12%
Cc1ccc2c(c1)C(=NNc1nnc(Cc3ccccc3)c3ccccc13)C(=O)N2,HT-29,,30 µM,inhibition,89.1%
Cc1cc(C)n(C(=S)[S][Au][PH](CCCCCC[PH]([Au][S]C(=S)n2nc(C)cc2C)(c2ccccc2)c2ccccc2)(c2ccccc2)c2ccccc2)n1,TK-10,,,GI50,1.21 µM
Cc1nc2ccc(Cl)cc2c(=O)n1NC(=O)CCl,LoVo,LDH,"200 µg/mL, 24 h",viability,89.5%
COc1ccc(-c2nc(NN=C3C(=O)Nc4ccc(Cl)cc43)c3ccccc3n2)cc1OC,HT-29,,30 µM,inhibition,5.3%
C=CC(=O)Nc1cc(-n2c(=O)ccc3cnc4ccc(-c5ccc(NS(C)(=O)=O)cc5)cc4c32)ccc1C,U2932,,48 h,GI50,2.15 µM
COc1ccc(-c2nc(NN=C3C(=O)Nc4ccc(Br)cc43)c3ccccc3n2)cc1OC,HT-29,,10 µM,inhibition,70.8%
Cc1c(NC(=O)c2ccc(C(C)(C)C)cc2)cccc1-c1cn(C)c(=O)c(Nc2ccc(C(=O)N3CCOCC3)cc2)n1,U2932,,48 h,GI50,> 10 µM
CCc1ccc(/C=N/n2c(C)nc3ccc(C)cc3c2=O)s1,LoVo,LDH,"200 µg/mL, 24 h",viability,89.5%
COc1cc(-c2ccc(-c3ccc(C(=N)N)nc3)s2)cc(OC)c1OC,TK-10,,,GI50,3.19 µM
Cc1nc2ccc(Br)cc2c(=O)n1/N=C/c1ccc(C(=O)O)cc1,LoVo,LDH,"200 µg/mL, 24 h",viability,61.9%
COc1ccc(-c2ccc(-c3ccc(C(=N)N)nc3)s2)cc1Cl,TK-10,,,GI50,1.9 µM
